SUMO Mot1 rescue: yeast Mot1-301 growth rescue at high temperature, primary screen, SUMOylation pathway inhibitor project, S. cerevisiae, ATP luminescence, 38.5C; S. cerevisiae Mot1-301 growth rescue; percent above DMSO median, 100 means doubled; hit rate 1% among 320,000; growth rescue, % at 18.8 µM;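 active = every valid replicate shows activation above 250% relative to neutral control wells; inactive = the rest, any valid replicate at or below 250%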
Cneo AK release: Cryptococcus neoformans cell lysis inducers, primary screen, AK release luminescence, single concentration; C. neoformans lysis, adenylate kinase release luminescence, 4 h; normalised: neutral wells 0, clomiphene wells 100; lysis activity, % at 15 µM; hit rate 0.2% among 360,000; AID 651654, 2012;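 active = mean lysis activity across replicates of at least 80%, whatever share of replicates individually reach that level; inactive = mean lysis activity below 80%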
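Material – Cryptococcus neoformans yeast cells · Quantity – 5 × 10^6 yeast cells/mL · Buffer or medium – YPD medium · Compound – single dose · Timing – 4 h static compound exposure, 37 °C, read 1 h post-reagent · Signal – adenylate kinase release luminescence · Read-out basis – lysis from increased AK signal · Benchmarks – Clomiphene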
C2C12 statin: suppressors of statin myotoxicity in C2C12 myotubes, primary screen, cell-based, single point, plate reader | C2C12 myotubes + simvastatin, ATP luminescence, 48 h; scaled: DMSO 0, geranylgeraniol control 100 | rescue of ATP level, % at 7.49 µM | hit rate 0.78% among 330,000;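 active = mean ATP rescue above about 67%, or every replicate alone reaching that limit, limit read from the data, passing the limit was not always enough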;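 note: myotubes were challenged with 10 µM simvastatin during compound exposure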
Efflux pump inh: inhibitors of Candida efflux pumps in yeast, primary screen, S. cerevisiae, Nile Red, multiplex | inhibition, % at 10 µM | AID 485275, 2010 | hit rate 0.44% among 330,000 | S. cerevisiae Candida pump triplex;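 active = plate passing quality check with inhibition over a set limit, or well fluorescence over plate mean plus 4 SD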;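 note: Nile Red retained in pooled yeast measured as flow cytometry median fluorescence; higher means more Nile Red kept so more efflux inhibition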
Yeast Mot1 SUMO: growth restoration of Mot1-301 yeast on galactose, dose response, SUMO pathway inhibitor project, whole organism, S. cerevisiae, ATP luminescence, cherry-picked samples; 2,300 tested, under 10 active; AID 493004, 2010; shares compounds with SUMO Mot1 rescue; growth activity, percent, % at 42 µM; S. cerevisiae Mot1-301 galactose growth, 24 h; -100 = growth of slx-deleted rescue strain;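 active = Signal drops as the depositor expects, and the fitted half-maximal dose is no more than ten times the top valid tested dose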;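 note: more negative values mean stronger growth rescue toward the control strain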
A number is an active result. The list is not random: actives were taken first. Their share in the collection is about 1.8%.

Screening O=C(CCS(=O)(=O)c1ccc(Br)s1)NCc1ccccc1 returned SUMO Mot1 rescue 736.7, Cneo AK release inactive, C2C12 statin inactive, Efflux pump inh inactive and Yeast Mot1 SUMO inactive.
O=c1nc(SCc2c(F)cccc2Cl)nc(-c2ccc(Cl)cc2)[nH]1 was read as SUMO Mot1 rescue inactive and Efflux pump inh inactive.
Screening CCCC(=O)NC(C)c1nc2ccccc2[nH]1 (centres undefined) returned SUMO Mot1 rescue 595, Cneo AK release inactive, C2C12 statin inactive, Efflux pump inh inactive and Yeast Mot1 SUMO inactive.
N#C/C(=C\Nc1ccc2c(c1)OCCO2)c1nc(-c2ccccc2)cs1 was read as SUMO Mot1 rescue inactive and Efflux pump inh inactive.
Screening COc1ccc(S(=O)(=O)N2CCCCC2)cc1NC(=O)c1ccc(C)cc1 returned SUMO Mot1 rescue inactive, Cneo AK release inactive, C2C12 statin inactive and Efflux pump inh inactive.
For COc1ccc(OCC(=O)O/N=C(\N)Cc2ccc(Cl)cc2)cc1 the results were SUMO Mot1 rescue active, Cneo AK release inactive, Efflux pump inh inactive and Yeast Mot1 SUMO inactive.
Cc1cccc(-c2ccc([C@H]3[C@H](CO)N4CCCCN(C(=O)NC(C)C)C[C@@H]34)cc2)c1 was read as Cneo AK release inactive and C2C12 statin inactive.
CC(CCc1ccccc1)NC(=O)c1ccc2nc(N3CCOCC3)sc2c1 (centres undefined) was read as SUMO Mot1 rescue inactive, Cneo AK release inactive and Efflux pump inh inactive.
For O=C(Nc1ccc(Cl)cc1)N1CCC(c2nc(-c3ccc(F)cc3)no2)CC1 the results were SUMO Mot1 rescue active, Cneo AK release inactive, C2C12 statin inactive, Efflux pump inh inactive and Yeast Mot1 SUMO inactive.
For COC(=O)CCC(=O)OC1(C)C(=O)C=C2C=C(C3CC3)N(Cc3ccc(OC)cc3)C=C2C1=O (centres undefined) the results were SUMO Mot1 rescue inactive, Cneo AK release inactive, C2C12 statin inactive and Efflux pump inh inactive.
For CCNC(=O)Nc1cc(S(=O)(=O)Nc2ccc(OC)cc2)ccc1N1CCOCC1 the results were SUMO Mot1 rescue inactive, Cneo AK release inactive, C2C12 statin inactive and Efflux pump inh inactive.
O=C1CCCC2=C1C(c1ccc(O)c(O)c1)Nc1ccc3ncccc3c12 (centres undefined) was read as SUMO Mot1 rescue inactive, Cneo AK release inactive, C2C12 statin inactive and Efflux pump inh inactive.
O=C(CSc1cccc[n+]1[O-])N1CCCCCC1 was read as SUMO Mot1 rescue inactive and Efflux pump inh inactive.
For FC(F)(F)c1nc2ccccc2n2c(-c3ccc(Cl)cc3Cl)nnc12 the results were SUMO Mot1 rescue active, Cneo AK release inactive, C2C12 statin 84, Efflux pump inh inactive and Yeast Mot1 SUMO inactive.
COC(=O)CCC(=O)OC1(C)C(=O)C=C2C=C(C3CC3)N(Cc3ccc4c(c3)OCO4)C=C2C1=O (centres undefined) was read as SUMO Mot1 rescue 881, Cneo AK release inactive, C2C12 statin inactive, Efflux pump inh inactive and Yeast Mot1 SUMO inactive.
CCOC(=O)Cn1c(=O)n(Cc2ccco2)c(=O)c2ccc(C(=O)NCCc3ccccc3)cc21 was read as SUMO Mot1 rescue 370.1, Cneo AK release inactive, C2C12 statin inactive, Efflux pump inh inactive and Yeast Mot1 SUMO inactive.
COC(=O)c1c(NC(=S)NN2CCN(C)CC2)sc2c1CCC(C)C2 (centres undefined) was read as SUMO Mot1 rescue inactive and Efflux pump inh inactive.
For O=C(C[C@@H]1C[C@@H]2c3cc(NC(=O)c4ccc5c(c4)OCO5)ccc3O[C@@H]2[C@@H](CO)O1)NCc1ccccn1 the results were Cneo AK release inactive and C2C12 statin inactive.
Screening CC1CN(Cc2ccccc2)c2nc3c(c(=O)[nH]c(=O)n3C)n2C1 (centres undefined) returned SUMO Mot1 rescue 475, Efflux pump inh inactive and Yeast Mot1 SUMO inactive.
Nc1cc(-c2ccc(Br)cc2)nn1S(=O)(=O)c1ccccc1 was read as SUMO Mot1 rescue inactive, Cneo AK release inactive, C2C12 statin inactive and Efflux pump inh inactive.
Screening CN1C(=O)c2cc(NC(=O)C3CC3)ccc2OC[C@H]2O[C@@H](CC(=O)NCCc3ccncc3)CC[C@@H]21 returned Cneo AK release inactive and C2C12 statin inactive.
`O=C(NCc1cc(C(F)(F)F)cc(C(F)(F)F)c1)C1CC(c2c(Cl)cccc2Cl)=NO1` (centres undefined) gave SUMO Mot1 rescue inactive, Cneo AK release inactive, C2C12 statin inactive and Efflux pump inh inactive.
`CN1/C(=C\C(=O)COC(=O)c2ccc([N+](=O)[O-])o2)C(C)(C)c2ccccc21` gave SUMO Mot1 rescue 428.2, Efflux pump inh inactive and Yeast Mot1 SUMO inactive.
For O=C(CN1c2ccccc2Sc2ccccc21)N/N=C/c1ccc(Cl)cc1Cl the results were SUMO Mot1 rescue 453, Cneo AK release inactive, C2C12 statin inactive, Efflux pump inh inactive and Yeast Mot1 SUMO inactive.
Screening N#C/C(=C\Nc1ccc2c(c1)OCCO2)c1nc2ccccc2[nH]1 returned SUMO Mot1 rescue 934.8, Cneo AK release inactive, C2C12 statin inactive, Efflux pump inh inactive and Yeast Mot1 SUMO inactive.
`CCOc1ccc(CCNC(=O)COC(=O)C2=NNC(=O)CC2)cc1OCC` gave SUMO Mot1 rescue inactive, Cneo AK release inactive, C2C12 statin inactive and Efflux pump inh inactive.
`COc1cc(C(=O)Nc2ccc3c(c2)OCCO3)ccc1-n1cnnn1` gave SUMO Mot1 rescue active, Cneo AK release inactive, C2C12 statin inactive, Efflux pump inh inactive and Yeast Mot1 SUMO inactive.
`On1c(-c2ccccc2Cl)nc2ncccc21` gave SUMO Mot1 rescue 498, Cneo AK release inactive, C2C12 statin inactive, Efflux pump inh inactive and Yeast Mot1 SUMO inactive.
`COc1cc(NC(=O)c2cccnc2)ccc1-c1cc2ccccc2oc1=O` gave SUMO Mot1 rescue inactive and Efflux pump inh inactive.
`CCOC(=O)c1c(/N=C/N(C)C)sc(C)c1C` gave SUMO Mot1 rescue inactive, Cneo AK release inactive, C2C12 statin inactive and Efflux pump inh inactive.
Screening O=C(Nc1cccc(C(=O)Nc2ccc(F)cc2F)c1)c1ccccc1 returned SUMO Mot1 rescue active, Cneo AK release inactive, C2C12 statin inactive, Efflux pump inh inactive and Yeast Mot1 SUMO inactive.
`Fc1ccc2cc(-c3ccccc3)ncc2c1` gave SUMO Mot1 rescue inactive, Cneo AK release inactive, C2C12 statin inactive and Efflux pump inh inactive.
For COC(C(=O)Nc1ccnn1C1CCN(Cc2cnn(C)c2)CC1)c1ccccc1 (centres undefined) the results were SUMO Mot1 rescue 497, Cneo AK release inactive, C2C12 statin inactive, Efflux pump inh inactive and Yeast Mot1 SUMO inactive.

High-throughput results: PubChem BioAssay, several laboratories
